The source made the active and inactive calls. The calls are words filed in the database; no cut-off is given here.
What was measured:
L1210 [1] = experiment: Antitumor activity in L1210 cells xenografted B6D2F1 mouse at 40 mg/kg, ip relative to control; assay type: functional; details: route intraperitoneal
Summary of the method: (§1)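 Mice grafted with L1210 leukaemia cells on day 0, then dosed i.p. four times weekly on days 1-4 and 8-11. Five mice per group. Outcome is %T/C, the median survival of treated over control. Kruskal-Wallis test followed by Dunn comparisons against control.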

HCT-15 = experiment: Antiproliferative activity against HCT15 cells after 72 hrs by MTT assay; assay type: functional, cell-based, Homo sapiens
Summary of the method: (§2)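 Cells cultured with each compound for three days; growth then read by the MTT colorimetric assay and reported as IC50 (µM).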

[2] = Antiproliferative activity against Hs683 cells after 72 hrs by MTT assay; assay type: functional, cell-based, Homo sapiens, Hs 683; summary of the method: as §2
[3] = Toxicity in ip dosed B6D2F1 mouse; assay type: organism-based; details: in vivo
Summary of the method: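 Acute MTD was set by a single i.p. dose to groups of three healthy female B6D2F1 mice, at 2.5, 5, 10, 20, 40, 80 and 160 mg/kg. The MTD is the dose just below the lowest dose that killed at least one mouse.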

[4] = Antiproliferative activity against U373MG cells after 72 hrs by MTT assay; assay type: functional, cell-based, Homo sapiens, U-373MG ATCC; summary of the method: as §2
Mus musculus [5] = experiment: Toxicity in B6D2F1 mouse at 120 mg/kg, ip; assay type: organism-based; set-up: dose 120 mg/kg, route intraperitoneal; details: in vivo
Summary of the method: (§3)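 Healthy female B6D2F1 mice, 10 per group, dosed i.p. in DMSO/saline (5:95 v/v) three times weekly for five weeks at two levels set relative to MTD; sacrificed 3 days after final dose; platelet, RBC and WBC counted by Coulter counter.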

A549 = experiment: Antiproliferative activity against A549 cells after 72 hrs by MTT assay; assay type: functional, cell-based, Homo sapiens; summary of the method: as §2
Mus musculus [6] = experiment: Hematotoxicity in ip dosed B6D2F1 mouse assessed as decrease in platelet count; assay type: organism-based; details: in vivo
Summary of the method: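 Healthy female B6D2F1 mice, 10 per group, dosed i.p. three times weekly for five weeks at two dose levels set relative to MTD. Vehicle DMSO/saline 5:95 v/v. Killed 3 days after the last dose; blood platelet, RBC and WBC counts taken with a Coulter counter.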

L1210 [7] = experiment: Antitumor activity in L1210 cells xenografted B6D2F1 mouse at 20 mg/kg, ip relative to control; assay type: functional; details: route intraperitoneal; summary of the method: as §1
MCF7 = experiment: Antiproliferative activity against MCF7 cells after 72 hrs by MTT assay; assay type: functional, cell-based, Homo sapiens; details: Homo sapiens, MCF7, 72 h; summary of the method: as §2
LoVo = experiment: Antiproliferative activity against LoVo cells after 72 hrs by MTT assay; assay type: functional, cell-based, Homo sapiens; summary of the method: as §2
L1210 [8] = experiment: Antitumor activity in L1210 cells xenografted B6D2F1 mouse at 80 mg/kg, ip relative to control; assay type: functional; details: route intraperitoneal; summary of the method: as §1
L1210 [9] = experiment: Antitumor activity in L1210 cells xenografted B6D2F1 mouse at 10 mg/kg, ip relative to control; assay type: functional; details: route intraperitoneal; summary of the method: as §1
L1210 [10] = experiment: Antitumor activity in L1210 cells xenografted B6D2F1 mouse at 120 mg/kg, ip relative to control; assay type: functional; details: route intraperitoneal; summary of the method: as §1
Mus musculus [11] = experiment: Hematotoxicity in B6D2F1 mouse assessed as platelet count at 2.5 mg/kg, po; assay type: organism-based; set-up: dose 2.5 mg/kg, route oral; details: in vivo
Mus musculus [12] = experiment: Toxicity in B6D2F1 mouse at 40 mg/kg, ip; assay type: organism-based; set-up: dose 40 mg/kg, route intraperitoneal; details: in vivo
Mus musculus [13] = experiment: Hematotoxicity in B6D2F1 mouse assessed as WBC count at 10 mg/kg, po; assay type: organism-based; set-up: dose 10 mg/kg, route oral; details: in vivo
Mus musculus [14] = experiment: Hematotoxicity in B6D2F1 mouse assessed as WBC count at 2.5 mg/kg, po; assay type: organism-based; set-up: dose 2.5 mg/kg, route oral; details: in vivo
Mus musculus [15] = experiment: Hematotoxicity in B6D2F1 mouse assessed as RBC count at 2.5 mg/kg, po; assay type: organism-based; set-up: dose 2.5 mg/kg, route oral; details: in vivo
Mus musculus [16] = experiment: Hematotoxicity in B6D2F1 mouse assessed as platelet count at 2.5 mg/kg, iv; assay type: organism-based; set-up: dose 2.5 mg/kg, route intravenous; details: in vivo
Mus musculus [17] = experiment: Hematotoxicity in B6D2F1 mouse assessed as platelet count at 5 mg/kg, po; assay type: organism-based; set-up: dose 5 mg/kg, route oral; details: in vivo
Mus musculus [18] = experiment: Hematotoxicity in B6D2F1 mouse assessed as WBC count at 5 mg/kg, po; assay type: organism-based; set-up: dose 5 mg/kg, route oral; details: in vivo
Mus musculus [19] = experiment: Hematotoxicity in B6D2F1 mouse assessed as RBC count at 10 mg/kg, po; assay type: organism-based; set-up: dose 10 mg/kg, route oral; details: in vivo
Mus musculus [20] = experiment: Hematotoxicity in B6D2F1 mouse assessed as platelet count at 10 mg/kg, po; assay type: organism-based; set-up: dose 10 mg/kg, route oral; details: in vivo
Homo sapiens = organism: Homo sapiens; experiment: Inhibition of human topoisomerase 2 at 50 uM by plasmid linearization assay
L1210 [21] = experiment: Antitumor activity in L1210 cells xenografted B6D2F1 mouse at 5 mg/kg, ip relative to control; assay type: functional; details: route intraperitoneal; summary of the method: as §1
Mus musculus [22] = experiment: Hematotoxicity in B6D2F1 mouse assessed as WBC count at 2.5 mg/kg, iv; assay type: organism-based; set-up: dose 2.5 mg/kg, route intravenous; details: in vivo
Mus musculus [23] = experiment: Hematotoxicity in B6D2F1 mouse assessed as RBC count at 5 mg/kg, iv; assay type: organism-based; set-up: dose 5 mg/kg, route intravenous; details: in vivo
Mus musculus [24] = experiment: Toxicity in B6D2F1 mouse at 80 mg/kg, ip; assay type: organism-based; set-up: dose 80 mg/kg, route intraperitoneal; details: in vivo; summary of the method: as §3
Mus musculus [25] = experiment: Hematotoxicity in B6D2F1 mouse assessed as RBC count at 5 mg/kg, po; assay type: organism-based; set-up: dose 5 mg/kg, route oral; details: in vivo
Mus musculus [26] = experiment: Hematotoxicity in B6D2F1 mouse assessed as platelet count at 5 mg/kg, iv; assay type: organism-based; set-up: dose 5 mg/kg, route intravenous; details: in vivo
Mus musculus [27] = experiment: Hematotoxicity in B6D2F1 mouse assessed as RBC count at 2.5 mg/kg, iv; assay type: organism-based; set-up: dose 2.5 mg/kg, route intravenous; details: in vivo
Mus musculus [28] = experiment: Hematotoxicity in B6D2F1 mouse assessed as WBC count at 5 mg/kg, iv; assay type: organism-based; set-up: dose 5 mg/kg, route intravenous; details: in vivo
Mus musculus [29] = experiment: Hematotoxicity in B6D2F1 mouse assessed as WBC count at 20 mg/kg, po; assay type: organism-based; set-up: dose 20 mg/kg, route oral; details: in vivo
Mus musculus [30] = experiment: Hematotoxicity in B6D2F1 mouse assessed as platelet count at 20 mg/kg, po; assay type: organism-based; set-up: dose 20 mg/kg, route oral; details: in vivo
Mus musculus [31] = experiment: Hematotoxicity in B6D2F1 mouse assessed as RBC count at 10 mg/kg, iv; assay type: organism-based; set-up: dose 10 mg/kg; details: in vivo
L1210 [32] = experiment: Antitumor activity in L1210 cells xenografted B6D2F1 mouse at 2.5 mg/kg, ip relative to control; assay type: functional; details: route intraperitoneal; summary of the method: as §1
[33] = Antitumor activity against mouse MXT-HI cells xenografted in B6D2F1 mouse at 20 mg/kg, ip relative to control; assay type: functional; details: route intraperitoneal
Summary of the method: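 MXT-HI mammary adenocarcinoma grafted s.c. onto female B6D2F1 mice. Dosing i.p., five injections weekly for three weeks from day 14 post-graft. Nine mice per group. Tumour surface area measured, and survival expressed as %T/C, the ratio of treated to control median survival time.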

Mus musculus [34] = experiment: Hematotoxicity in B6D2F1 mouse assessed as platelet count at 10 mg/kg, iv; assay type: organism-based; set-up: dose 10 mg/kg, route intravenous; details: in vivo
Mus musculus [35] = experiment: Hematotoxicity in B6D2F1 mouse assessed as RBC count at 20 mg/kg, po; assay type: organism-based; set-up: dose 20 mg/kg, route oral; details: in vivo
Mus musculus [36] = experiment: Hematotoxicity in B6D2F1 mouse assessed as WBC count at 10 mg/kg, iv; assay type: organism-based; set-up: dose 10 mg/kg, route intravenous; details: in vivo

CN(C)CCN1C(=O)c2cccc3cc(/N=C\c4cc5c(cc4[N+](=O)[O-])OCO5)cc(c23)C1=O
Activity (L1210 [1]): 278% | IC50 (HCT-15; Homo sapiens, HCT-15, 72 h): > 10 µM | IC50 ([2]; Homo sapiens, Hs 683, 72 h): > 10 µM | MTD [3]: > 160 mg/kg | IC50 ([4]; Homo sapiens, U373 MG, 72 h): 5 µM | Activity (Mus musculus [5]): Toxic | IC50 (A549; Homo sapiens, A549, 72 h): > 10 µM | Activity (Mus musculus [6]): Toxic | Activity (L1210 [7]): 195% | IC50 (MCF7): > 10 µM | IC50 (LoVo; Homo sapiens, LoVo, 72 h): > 10 µM | Activity (L1210 [8]): >300% | Activity (L1210 [9]): 215% | Activity (L1210 [10]): 40%

CC(=O)Nc1cc2c3c(cccc3c1)C(=O)N(CCN(C)C)C2=O
Activity (Mus musculus [11]): 961 10^3 /uL | Activity (L1210 [1]): 48% | IC50 (HCT-15; Homo sapiens, HCT-15, 72 h): 7.8 µM | Activity (Mus musculus [12]): Toxic | Activity (Mus musculus [13]): 2.66 10^3 /uL | Activity (Mus musculus [14]): 2.66 10^3 /uL | IC50 ([2]; Homo sapiens, Hs 683, 72 h): > 10 µM | Activity (Mus musculus [15]): 10.01 10^6 /uL | Activity (Mus musculus [16]): 470 10^3 /uL | MTD [3]: 40 mg/kg | IC50 ([4]; Homo sapiens, U373 MG, 72 h): 9 µM | Activity (Mus musculus [17]): 968 10^3 /uL | Activity (Mus musculus [18]): 2.74 10^3 /uL | Activity (Mus musculus [19]): 9.64 10^6 /uL | Activity (Mus musculus [20]): 922 10^3 /uL | IC50 (A549; Homo sapiens, A549, 72 h): > 10 µM | Activity (Homo sapiens): Active | Activity (L1210 [21]): 111% | Activity (Mus musculus [22]): 3.97 10^3 /uL | Activity (L1210 [7]): >300% | Activity (Mus musculus [23]): 9.59 10^6 /uL | Activity (Mus musculus [24]): Toxic | IC50 (MCF7): > 10 µM | Activity (Mus musculus [25]): 10.25 10^6 /uL | IC50 (LoVo; Homo sapiens, LoVo, 72 h): > 10 µM | Activity (L1210 [8]): 47% | Activity (L1210 [9]): 149% | Activity (Mus musculus [26]): 351 10^3 /uL | Activity (Mus musculus [27]): 9.74 10^6 /uL | Activity (Mus musculus [28]): 2.5 10^3 /uL

CN(C)CCN1C(=O)c2cccc3cc(N)cc(c23)C1=O [AMONAFIDE]
Activity (Mus musculus [29]): 2.93 10^3 /uL | Activity (Mus musculus [30]): 806 10^3 /uL | Activity (Mus musculus [31]): 9.54 10^6 /uL | Activity (L1210 [1]): 49% | IC50 (HCT-15; hct-15): 5.2 µM | Activity (Mus musculus [12]): Toxic | Activity (Mus musculus [13]): 3.06 10^3 /uL | IC50 ([2]; hs 683): 3.9 µM | MTD [3]: 40 mg/kg | IC50 ([4]; u-373mg atcc): 3.5 µM | Activity (L1210 [32]): 109% | Activity [33]: 143% | Activity (Mus musculus [17]): 892 10^3 /uL | Activity (Mus musculus [18]): 3.26 10^3 /uL | Activity (Mus musculus [19]): 10.05 10^6 /uL | Activity (Mus musculus [34]): 390 10^3 /uL | Activity (Mus musculus [20]): 916 10^3 /uL | IC50 (A549; a549): 3.8 µM | Activity (L1210 [21]): 140% | Activity (L1210 [7]): 121% | Activity (Mus musculus [23]): 8.59 10^6 /uL | IC50 (MCF7): 5.8 µM | Activity (Mus musculus [25]): 9.82 10^6 /uL | IC50 (LoVo; lovo): 2.7 µM | Activity (Mus musculus [35]): 9.54 10^6 /uL | Activity (L1210 [9]): 122% | Activity (Mus musculus [26]): 461 10^3 /uL | Activity (Mus musculus [36]): 3.07 10^3 /uL | Activity (Mus musculus [28]): 3.33 10^3 /uL

From ChEMBL document CHEMBL1148725, “2,2,2-Trichloro-N-({2-[2-(dimethylamino)ethyl]-1,3-dioxo-2,3-dihydro-1H-benzo[de]isoquinolin- 5-yl}carbamoyl)acetamide (UNBS3157), a novel nonhematotoxic naphthalimide derivative with potent antitumor activity” (J Med Chem, 2007)
